One compound from ChEMBL document CHEMBL2380219, “Physalin A induces apoptotic cell death and protective autophagy in HT1080 human fibrosarcoma cells” (J Nat Prod, 2013) can be followed below.

Data set [1] deals with HT-1080. Briefly: Induction of apoptosis in human HT1080 cells expressing beclin 1 siRNA assessed as increase in PARP cleavage at 10 uM after 24 hrs by Western blotting relative to control. Type of data set: functional, cell-based. In a few lines: (§1)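 Beclin 1 or nonspecific siRNA transfected into HT1080 cells (5 × 10^5 seeded a day earlier; transfection mixture for 7 h at 37 °C, then normal medium, 24 h before harvest). Cells then got 10 μM for 24 h. Adherent plus floating cells lysed in Hepes pH 7.4/Triton buffer at 4 °C for 60 min. Equal protein on 12% SDS-PAGE, nitrocellulose, ECL. Bands normalized to β-actin, n = 3.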
On the technique in general: A western blot detects proteins with antibodies after separation by electrophoresis.

In data set [2] the test system is HT-1080. Briefly: Induction of apoptosis in human HT1080 cells expressing beclin 1 siRNA assessed as increase in procaspase-8 cleavage at 10 uM after 24 hrs by Western blotting analysis relative to control. Type of data set: functional, cell-based. The method, boiled down:
as §1

The subject of data set [3] is HT-1080. Kind of data set: Induction of apoptosis in human HT1080 cells expressing beclin 1 siRNA assessed as increase in FADD protein expression at 10 uM after 24 hrs by Western blotting analysis relative to control. The class given is functional, cell-based. The method, boiled down:
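5 × 10^5 HT1080 cells transfected with beclin 1 or nonspecific siRNA using TranSmarter for 7 h at 37 °C, then kept 24 h in normal medium. Treated with 10 μM for 24 h and lysed. Proteins assessed by Western blot with β-actin normalization and compared with nonspecific-siRNA groups.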

The subject of data set [4] is HT-1080. Briefly: Induction of apoptosis in human HT1080 cells expressing beclin 1 siRNA assessed as increase in FAS protein expression at 10 uM after 24 hrs by Western blotting analysis relative to control. Type of data set: functional, cell-based. In a few lines: as §1
Data set [5] concerns HT-1080. Kind of data set: Induction of apoptosis in human HT1080 cells expressing beclin 1 siRNA assessed as reversal of beclin 1 upregulation at 10 uM after 24 hrs by Western blotting analysis relative to control. Type of data set: functional, cell-based. In a few lines:
as §1

Data set [6] concerns HT-1080. Kind of data set: Induction of apoptosis in human HT1080 cells assessed as downregulation of ICAD at 10 uM pretreated with rapamycin for 1 hr prior to compound addition measured after 24 hrs by Western blotting analysis. The class given is functional, cell-based. In a few lines:
(§2)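 HT1080 cells pretreated 1 h with 1 mM 3MA or 1 nM rapamycin, then co-incubated with 10 μM for 24 h. Adherent and floating cells lysed in Hepes pH 7.4/Triton buffer. 12% SDS-PAGE, nitrocellulose, antibodies against Fas, FADD, caspase-8, caspase-3, PARP and ICAD, ECL detection. Densities normalized to β-actin; n = 3.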

Data set [7] concerns HT-1080. Kind of data set: Induction of apoptosis in human HT1080 cells assessed as upregulation of FAS protein expression at 10 uM pretreated with rapamycin for 1 hr prior to compound addition measured after 24 hrs by Western blotting analysis. Type of data set: functional, cell-based. In a few lines:
as §2

Data set [8] concerns HT-1080. Kind of data set: Induction of apoptosis in human HT1080 cells assessed as increase in apoptotic ratio at 10 uM pretreated with rapamycin for 1 hr prior to compound addition measured after 24 hrs by propidium iodide staining-based FACS flow cytometric analysis. Type of data set: functional, cell-based.
In data set [9] the test system is HT-1080. Briefly: Induction of apoptosis in human HT1080 cells assessed as increase in apoptotic ratio at 10 uM pretreated with 3MA for 1 hr prior to compound addition measured after 24 hrs by propidium iodide staining-based FACS flow cytometric analysis. The class given is functional, cell-based. (In general: A flow cytometer gives signals particle by particle.)

Data set [10] concerns HT-1080. Briefly: Induction of autophagy in human HT1080 cells assessed as upregulation of beclin 1 at 10 uM by Western blotting analysis. The note with it: TDE = time-dependent effect. The class given is functional, cell-based. The method, boiled down: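 HT1080 cells exposed to 10 μM for 6, 12, 18 and 24 h, then lysed in Hepes pH 7.4/Triton buffer at 4 °C for 60 min. Equal protein run on 12% SDS-PAGE, blotted to nitrocellulose, probed for beclin 1 and LC3, ECL detection. Densities taken relative to β-actin, n = 3.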

Data set [11] has as its system HT-1080. Kind of data set: Induction of apoptosis in human HT1080 cells assessed as change in BAX expression at 10 uM after 6 to 24 hrs by Western blotting analysis. The class given is functional, cell-based. In a few lines:
(§3)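 HT1080 cells treated with 10 μM for 6, 12, 18 and 24 h. Adherent and floating cells lysed 60 min at 4 °C in Hepes pH 7.4/1% Triton X-100 buffer with phosphatase and protease inhibitors. Equal protein run on 12% SDS-PAGE, transferred to nitrocellulose, probed with specific antibodies, HRP/ECL detection. Band density normalized to β-actin; n = 3.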

Data set [12] deals with HT-1080. Kind of data set: Induction of apoptosis in human HT1080 cells assessed as change in cytochrome C expression at 10 uM after 6 to 24 hrs by Western blotting analysis. Type of data set: functional, cell-based. In a few lines: as §3
The test system of data set [13] is HT-1080. Briefly: Induction of apoptosis in human HT1080 cells assessed as increase in FADD protein expression at 10 uM after 6 to 24 hrs by Western blotting analysis. Type of data set: functional, cell-based. The method, boiled down: as §3
Data set [14] has as its system HT-1080. Briefly: Induction of apoptosis in human HT1080 cells assessed as increase in FAS protein expression at 10 uM after 6 to 24 hrs by Western blotting analysis. The class given is functional, cell-based. In a few lines: as §3
For data set [15], the system named is HT-1080. Kind of data set: Cytotoxicity against human HT1080 cells assessed as growth inhibition at 10 uM pretreated with z-LEHD-FMK for 1 hr prior to compound addition measured after 24 hrs by MTT assay. Type of data set: functional, cell-based. In a few lines:
(§4)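 HT1080 seeded 0.8 × 10^4 cells/well. MTT 2 h at 37 °C, formazan in DMSO, A492 read. Inhibition % calculated against untreated and blank wells.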
On the technique in general: Tetrazolium dyes change colour on reduction, which living cells bring about.

Data set [16] relates to HT-1080. Briefly: Cytotoxicity against human HT1080 cells assessed as growth inhibition at 10 uM pretreated with z-DEVD-FMK for 1 hr prior to compound addition measured after 24 hrs by MTT assay. Type of data set: functional, cell-based. The method, boiled down:
as §4

Data set [17] has as its system HT-1080. Briefly: Induction of apoptosis in human HT1080 cells assessed as accumulation in subG1 phase at 10 uM after 24 hrs by propidium iodide staining-based FACS flow cytometric analysis (reference value: 0.32%). Type of data set: functional.
For data set [18], the system named is HT-1080. Briefly: Induction of apoptosis in human HT1080 cells assessed as appearance of membrane blebbing at 10 uM after 24 hrs by acridine orange staining-based fluorescence microscopic analysis. Type of data set: functional, cell-based. In a few lines:
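HT1080 cells, 2 × 10^4/well, cultured 24 h, then exposed to 10 μM for 24 h. Stained with acridine orange 20 μg/mL for 15 min in the dark and examined by fluorescence microscopy at 200×.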

The test system of another data set is PBMC. Briefly: Cytotoxicity against human PBMC at 10 to 80 uM after 24 to 48 hrs by MTT assay. Type of data set: cell-based. The method, boiled down:
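PBMC from fresh blood of three healthy male donors. Blood diluted 1:3 in PBS, layered on Ficoll-Hypaque (1.077 g/mL), spun 900g 30 min. Band washed 400g 10 min, cells resuspended in complete RPMI-1640 in 96-well plates. Treated with 0, 10, 20, 40 or 80 μM for 24 and 48 h, then MTT. Means ± SD of three independent experiments.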

Another data set relates to A-431. Kind of data set: Cytotoxicity against human A431 cells assessed as growth inhibition after 24 hrs by MTT assay. Type of data set: functional, cell-based. The method, boiled down:
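Seeded 0.8 × 10^4 cells/well, cultured 24 h, then exposed to 0, 10, 20, 40 or 80 μM for 24 h (DMSO <0.05%) in RPMI 1640 or MEM with 10% FBS. Adherent lines rinsed with PBS, given MTT 2 h at 37 °C. Suspension lines (U937, HL60) given MTT 2 h, then centrifuged. Formazan dissolved in DMSO, A492 read. Inhibition % = (control − sample)/(control − blank) × 100.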

Active and inactive are the calls of the source. The rule behind the calls is not given here.

In the case of `C=C1C(=O)O[C@@H]2C[C@@]1(C)[C@@H]1C(=O)[C@]3(O)O[C@]14[C@@]2(C)OC(=O)[C@@]4(O)CC[C@H]1[C@H]3[C@H](O)C=C2CC=CC(=O)[C@@]21C` [PHYSALIN A], the result with HT-1080 [1], with HT-1080 [2], with HT-1080 [3], with HT-1080 [4], with HT-1080 [5] and with HT-1080 [9] was Active. Besides, the outcome with HT-1080 [13], with HT-1080 [14] and in the data set on HT-1080 [18] was Active. In addition, the result in the data set with HT-1080 [6], in the data set on HT-1080 [7], in the data set with HT-1080 [8], in the data set with HT-1080 [11] and in the data set with HT-1080 [12] was inactive. In addition, the Activity entry was “tde” in the data set on HT-1080 [10], 27.79% in the data set with HT-1080 [17] and “Non-toxic” with PBMC. In the data set with HT-1080 [15], the “growth inhibition (GI)” value was “inactive”. Besides, the “growth inhibition (GI)” value in the data set with HT-1080 [16] is “Active”. Moreover, the “growth inhibition (GI)” value with A-431 was “Dose-dependent effect”.
